# Laboratory results published in ChEMBL document CHEMBL2029240 (ACS Med Chem Lett, 2011).
# The source made the active and inactive calls. The calls are words filed in the database; no cut-off is given here.
# Assays:
# [1] = molecular target: T1, C-C chemokine receptor type 2 (Homo sapiens, UniProt P41597)
# [2] = molecular target: T1, C-C chemokine receptor type 2; experiment: Antagonist activity at CCR2 receptor in human whole blood assessed as inhibition of alexa-tagged MCP-induced effect 30 mins by flow cytometry; type: functional, tissue-based
# [3] = molecular target: T2, Voltage-gated inwardly rectifying potassium channel KCNH2 (Homo sapiens, UniProt Q12809); experiment: Displacement of [3H]dofetilide from human ERG
# [4] = Fraction unbound in human serum; type: ADME, cell-free
# [5] = molecular target: T3, C-C chemokine receptor type 2 (Mus musculus, UniProt P51683); experiment: Antagonist activity at mouse CCR2; type: functional
# Outline: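 Read-out was antagonism of CCR2-mediated chemotaxis in a mouse chemotaxis assay, with activity reported as IC50.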
# Rattus norvegicus [6] = experiment: Clearance in rat at 2 mg/kg, iv; type: ADME, organism-based; design: dose 2 mg/kg, route intravenous; details: in vivo
# Outline: (§1)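 Rats were dosed iv at 2 mg/kg and orally at 10 mg/kg. Plasma PK parameters derived: CL (L/h/kg), Vss (L/kg), t1/2 (h), Cmax (nM), Tmax (h), AUC (nM h) and oral F%.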
# [7] = Tmax in rat at 10 mg/kg, po; type: ADME, organism-based; design: dose 10 mg/kg, route oral; details: in vivo
# Outline: as §1
# [8] = Clearance in dog at 2 mg/kg, iv; type: ADME, organism-based, Canis lupus familiaris; design: dose 2 mg/kg, route intravenous; details: in vivo
# [9] = Half life in rat at 10 mg/kg, po; type: ADME, organism-based; design: dose 10 mg/kg, route oral; details: in vivo
# Outline: as §1
# [10] = molecular target: T4, C-X-C chemokine receptor type 5 (Homo sapiens) (UniProt P32302); experiment: Inhibition of CXCR5 at 1 uM
# T4 sequence (whole entry): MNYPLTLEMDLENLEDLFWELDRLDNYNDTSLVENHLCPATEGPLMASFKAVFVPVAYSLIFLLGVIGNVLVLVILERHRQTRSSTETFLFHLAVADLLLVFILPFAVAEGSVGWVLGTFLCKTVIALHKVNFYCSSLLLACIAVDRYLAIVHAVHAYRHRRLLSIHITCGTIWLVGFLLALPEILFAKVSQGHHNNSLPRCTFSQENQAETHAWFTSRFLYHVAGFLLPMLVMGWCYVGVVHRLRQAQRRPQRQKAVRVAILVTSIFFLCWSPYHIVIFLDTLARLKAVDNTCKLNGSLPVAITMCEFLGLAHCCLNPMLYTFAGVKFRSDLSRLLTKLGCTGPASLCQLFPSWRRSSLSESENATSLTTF
# Outline: (§2)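 Single-concentration screen at 1 μM against a broad panel of more than 50 targets (ion channels, transporters, chemokine receptors, other GPCRs), scored for significant inhibition.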
# Rattus norvegicus [11] = experiment: Oral bioavailability in rat at 10 mg/kg; type: ADME, organism-based; details: in vivo
# Outline: as §1
# [12] = Cmax in rat at 10 mg/kg, po; type: ADME, organism-based; design: dose 10 mg/kg, route oral; details: in vivo
# Outline: as §1
# [13] = Tmax in dog at 10 mg/kg, po; type: ADME, organism-based, Canis lupus familiaris; design: dose 10 mg/kg, route oral; details: in vivo
# [14] = Half life in dog at 10 mg/kg, po; type: ADME, organism-based, Canis lupus familiaris; design: dose 10 mg/kg, route oral; details: in vivo
# Cytochrome P450 2C9 = Cytochrome P450 2C9 (Homo sapiens, UniProt P11712); experiment: Inhibition of CYP2C9; type: ADME
# [15] = Half life in human liver microsomes; type: ADME, Microsome
# [16] = molecular target: T3, C-C chemokine receptor type 2; experiment: Binding affinity to mouse CCR2
# Outline: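 Mouse CCR2 binding assay, with affinity reported as IC50.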
# [17] = molecular target: C-C chemokine receptor type 5 (Homo sapiens) (UniProt P51681); experiment: Inhibition of CCR5 at 1 uM
# Outline: as §2
# [18] = Volume of distribution at steady state in dog at 2 mg/kg, iv; type: ADME, organism-based, Canis lupus familiaris; design: dose 2 mg/kg, route intravenous; details: in vivo, read-out: Vdss
# Rattus norvegicus [19] = experiment: Half life in rat at 2 mg/kg, iv; type: ADME, organism-based; design: dose 2 mg/kg, route intravenous; details: in vivo
# Outline: as §1
# Cytochrome P450 1A2 = molecular target: T5, Cytochrome P450 1A2 (Homo sapiens, UniProt P05177); experiment: Inhibition of CYP1A2; type: ADME
# T5 sequence (P05177 whole entry): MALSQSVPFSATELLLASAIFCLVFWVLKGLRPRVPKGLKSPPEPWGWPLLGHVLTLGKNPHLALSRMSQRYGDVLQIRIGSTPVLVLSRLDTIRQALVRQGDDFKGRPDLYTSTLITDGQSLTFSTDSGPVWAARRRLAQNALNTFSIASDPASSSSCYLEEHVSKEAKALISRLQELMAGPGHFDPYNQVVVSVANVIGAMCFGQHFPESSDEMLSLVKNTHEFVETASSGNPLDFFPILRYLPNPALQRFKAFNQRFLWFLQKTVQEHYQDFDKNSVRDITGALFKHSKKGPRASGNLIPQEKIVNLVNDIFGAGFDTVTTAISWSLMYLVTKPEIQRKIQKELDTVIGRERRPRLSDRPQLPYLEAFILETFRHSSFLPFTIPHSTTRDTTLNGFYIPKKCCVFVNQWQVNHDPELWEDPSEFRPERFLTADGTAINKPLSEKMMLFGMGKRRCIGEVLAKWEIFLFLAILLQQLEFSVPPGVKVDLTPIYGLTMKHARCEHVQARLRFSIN
# Cytochrome P450 2D6 = Cytochrome P450 2D6 (Homo sapiens, UniProt P10635); experiment: Inhibition of CYP2D6; type: ADME
# [20] = Oral bioavailability in dog at 10 mg/kg; type: ADME, organism-based, Canis lupus familiaris; details: in vivo
# [21] = Half life in dog at 2 mg/kg, iv; type: ADME, organism-based, Canis lupus familiaris; design: dose 2 mg/kg, route intravenous; details: in vivo
# [22] = molecular target: T2, Voltage-gated inwardly rectifying potassium channel KCNH2; experiment: Inhibition of human ERG by patch clamp assay
# [23] = molecular target: T6, C-C chemokine receptor type 2 (Rattus norvegicus, UniProt O55193); experiment: Antagonist activity at rat CCR2; type: functional
# T6 sequence (O55193 whole entry): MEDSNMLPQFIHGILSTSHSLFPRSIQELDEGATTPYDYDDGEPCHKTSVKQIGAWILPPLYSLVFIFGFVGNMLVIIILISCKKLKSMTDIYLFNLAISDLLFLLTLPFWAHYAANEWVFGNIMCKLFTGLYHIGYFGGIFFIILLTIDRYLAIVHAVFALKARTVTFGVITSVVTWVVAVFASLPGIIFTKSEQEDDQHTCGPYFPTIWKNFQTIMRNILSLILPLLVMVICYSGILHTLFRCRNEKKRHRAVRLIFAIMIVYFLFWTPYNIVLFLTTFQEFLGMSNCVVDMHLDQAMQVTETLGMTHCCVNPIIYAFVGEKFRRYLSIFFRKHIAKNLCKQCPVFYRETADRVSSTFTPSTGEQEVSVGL
# [24] = Drug metabolism in human S9 fraction assessed as glutathione adduct formation in the absence of NADPH; type: ADME, subcellular
# Outline: (§3)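 Test agent incubated with human liver S9 fraction plus glutathione as cofactor, run both with and without NADPH. Read-out was detection of glutathione adducts.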
# Rattus norvegicus [25] = experiment: AUC in rat at 10 mg/kg, po; type: ADME, organism-based, Plasma; design: dose 10 mg/kg, route oral; details: in vivo
# Outline: as §1
# [26] = molecular target: T6, C-C chemokine receptor type 2; experiment: Binding affinity to rat CCR2
# [27] = Induction of Cytochrome P450 up to 30 uM; type: ADME
# Cytochrome P450 2C19 = Cytochrome P450 2C19 (Homo sapiens, UniProt P33261); experiment: Inhibition of CYP2C19; type: ADME
# [28] = AUC in dog at 10 mg/kg, po; type: ADME, organism-based, Canis lupus familiaris; design: dose 10 mg/kg, route oral; details: plasma
# [29] = Permeability across human Caco2 cells; type: ADME, cell-based; details: Caco-2, read-out: permeability
# [30] = Drug metabolism in human S9 fraction assessed as glutathione adduct formation in the presence of NADPH; type: ADME, subcellular
# Outline: as §3
# [31] = molecular target: T7, C-X-C chemokine receptor type 3 (Homo sapiens) (UniProt P49682); experiment: Inhibition of CXCR3 at 1 uM
# T7 sequence (whole entry): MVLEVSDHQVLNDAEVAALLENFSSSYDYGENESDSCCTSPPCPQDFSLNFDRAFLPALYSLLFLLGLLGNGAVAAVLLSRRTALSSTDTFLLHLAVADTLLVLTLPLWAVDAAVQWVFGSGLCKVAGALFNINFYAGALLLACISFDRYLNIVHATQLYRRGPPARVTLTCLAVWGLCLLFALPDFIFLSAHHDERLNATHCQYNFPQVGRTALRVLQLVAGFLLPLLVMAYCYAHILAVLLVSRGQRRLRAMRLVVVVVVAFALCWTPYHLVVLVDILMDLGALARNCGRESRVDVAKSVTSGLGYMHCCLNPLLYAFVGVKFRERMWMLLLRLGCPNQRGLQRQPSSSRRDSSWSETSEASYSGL
# Outline: as §2
# [32] = molecular target: T8, C-C chemokine receptor type 3 (Homo sapiens) (UniProt P51677); experiment: Inhibition of CCR3 at 1 uM
# T8 sequence (whole entry): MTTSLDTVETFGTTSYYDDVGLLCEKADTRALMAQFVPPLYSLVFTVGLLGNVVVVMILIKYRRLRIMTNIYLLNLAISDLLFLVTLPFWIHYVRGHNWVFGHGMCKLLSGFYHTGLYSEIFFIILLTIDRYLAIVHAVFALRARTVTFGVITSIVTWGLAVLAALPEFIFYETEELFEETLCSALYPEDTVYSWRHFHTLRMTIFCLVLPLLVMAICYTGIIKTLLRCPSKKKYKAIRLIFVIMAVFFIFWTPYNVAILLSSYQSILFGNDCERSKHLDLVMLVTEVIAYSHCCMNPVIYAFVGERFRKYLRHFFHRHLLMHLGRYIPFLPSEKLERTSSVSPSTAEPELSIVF
# Outline: as §2
# [33] = Cmax in dog at 10 mg/kg, po; type: ADME, organism-based, Canis lupus familiaris; design: dose 10 mg/kg, route oral; details: in vivo
# [34] = molecular target: T9, C-C chemokine receptor type 1 (Homo sapiens) (UniProt P32246); experiment: Inhibition of CCR1 at 1 uM
# T9 sequence (whole entry): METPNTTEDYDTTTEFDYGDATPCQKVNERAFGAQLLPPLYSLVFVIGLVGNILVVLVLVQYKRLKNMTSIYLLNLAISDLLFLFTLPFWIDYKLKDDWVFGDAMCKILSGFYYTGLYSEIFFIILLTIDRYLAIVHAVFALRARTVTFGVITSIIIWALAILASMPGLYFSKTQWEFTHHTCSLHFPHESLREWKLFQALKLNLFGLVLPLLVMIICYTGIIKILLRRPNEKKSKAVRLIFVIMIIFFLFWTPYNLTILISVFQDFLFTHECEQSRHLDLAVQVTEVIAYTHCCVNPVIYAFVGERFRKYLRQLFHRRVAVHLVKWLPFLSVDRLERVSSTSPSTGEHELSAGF
# Outline: as §2
# hERG (KCNH2) = hERG (KCNH2) (Homo sapiens, UniProt Q12809); experiment: Inhibition of human ERG at 10 uM by patch clamp assay
# hERG (KCNH2), sequence (Q12809 whole entry): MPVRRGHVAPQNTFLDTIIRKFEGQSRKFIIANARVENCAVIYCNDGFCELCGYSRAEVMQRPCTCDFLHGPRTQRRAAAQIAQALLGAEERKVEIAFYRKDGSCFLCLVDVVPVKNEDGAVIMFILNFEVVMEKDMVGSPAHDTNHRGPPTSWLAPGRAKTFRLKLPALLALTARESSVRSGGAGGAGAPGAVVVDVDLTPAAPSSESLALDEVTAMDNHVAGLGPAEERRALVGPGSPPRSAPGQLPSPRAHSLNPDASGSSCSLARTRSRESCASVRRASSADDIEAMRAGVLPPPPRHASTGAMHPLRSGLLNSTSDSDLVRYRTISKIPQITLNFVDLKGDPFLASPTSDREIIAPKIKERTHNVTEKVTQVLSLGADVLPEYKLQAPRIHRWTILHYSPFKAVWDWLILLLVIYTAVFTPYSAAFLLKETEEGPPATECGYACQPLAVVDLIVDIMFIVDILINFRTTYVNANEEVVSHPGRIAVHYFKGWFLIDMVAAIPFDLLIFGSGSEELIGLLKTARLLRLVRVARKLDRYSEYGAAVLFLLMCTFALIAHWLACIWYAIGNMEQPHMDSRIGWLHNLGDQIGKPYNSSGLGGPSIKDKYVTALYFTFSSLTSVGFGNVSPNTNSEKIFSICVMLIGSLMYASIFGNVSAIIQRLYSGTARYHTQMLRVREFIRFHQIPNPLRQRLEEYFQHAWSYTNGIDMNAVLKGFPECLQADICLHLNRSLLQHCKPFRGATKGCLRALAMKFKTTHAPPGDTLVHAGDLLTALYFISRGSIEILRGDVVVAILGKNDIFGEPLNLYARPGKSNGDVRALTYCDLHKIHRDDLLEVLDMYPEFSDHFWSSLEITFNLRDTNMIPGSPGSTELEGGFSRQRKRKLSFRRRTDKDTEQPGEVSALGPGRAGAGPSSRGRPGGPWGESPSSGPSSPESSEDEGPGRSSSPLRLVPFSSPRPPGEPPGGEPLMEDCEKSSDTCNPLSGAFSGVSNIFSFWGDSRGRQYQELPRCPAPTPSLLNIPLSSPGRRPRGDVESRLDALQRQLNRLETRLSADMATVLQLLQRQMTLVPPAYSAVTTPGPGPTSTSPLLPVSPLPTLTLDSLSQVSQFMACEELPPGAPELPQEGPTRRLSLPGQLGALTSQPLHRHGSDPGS
# T1 sequence (P41597 whole entry): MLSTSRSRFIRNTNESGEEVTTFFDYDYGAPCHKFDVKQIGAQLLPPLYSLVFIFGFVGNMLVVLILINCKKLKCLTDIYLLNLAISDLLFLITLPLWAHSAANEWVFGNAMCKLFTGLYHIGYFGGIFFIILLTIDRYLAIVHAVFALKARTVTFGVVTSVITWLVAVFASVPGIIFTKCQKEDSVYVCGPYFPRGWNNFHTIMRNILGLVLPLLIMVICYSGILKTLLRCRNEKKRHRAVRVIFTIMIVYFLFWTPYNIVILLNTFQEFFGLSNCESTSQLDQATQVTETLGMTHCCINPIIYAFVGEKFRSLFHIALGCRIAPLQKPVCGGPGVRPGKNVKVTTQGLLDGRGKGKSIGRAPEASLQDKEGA
# T2 sequence (Q12809 whole entry): as the sequence (Q12809 whole entry) above
# T3 sequence (P51683 whole entry): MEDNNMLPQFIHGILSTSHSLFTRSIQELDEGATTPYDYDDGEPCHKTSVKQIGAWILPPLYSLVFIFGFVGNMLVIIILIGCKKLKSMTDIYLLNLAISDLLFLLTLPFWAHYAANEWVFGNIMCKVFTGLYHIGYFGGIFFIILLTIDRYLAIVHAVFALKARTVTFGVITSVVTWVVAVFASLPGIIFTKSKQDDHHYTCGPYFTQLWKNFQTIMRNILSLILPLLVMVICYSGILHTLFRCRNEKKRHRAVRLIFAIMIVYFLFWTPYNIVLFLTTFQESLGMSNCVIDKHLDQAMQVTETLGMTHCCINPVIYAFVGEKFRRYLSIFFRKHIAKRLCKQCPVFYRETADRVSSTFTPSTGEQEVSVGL
# Cytochrome P450 2D6, sequence (P10635 whole entry): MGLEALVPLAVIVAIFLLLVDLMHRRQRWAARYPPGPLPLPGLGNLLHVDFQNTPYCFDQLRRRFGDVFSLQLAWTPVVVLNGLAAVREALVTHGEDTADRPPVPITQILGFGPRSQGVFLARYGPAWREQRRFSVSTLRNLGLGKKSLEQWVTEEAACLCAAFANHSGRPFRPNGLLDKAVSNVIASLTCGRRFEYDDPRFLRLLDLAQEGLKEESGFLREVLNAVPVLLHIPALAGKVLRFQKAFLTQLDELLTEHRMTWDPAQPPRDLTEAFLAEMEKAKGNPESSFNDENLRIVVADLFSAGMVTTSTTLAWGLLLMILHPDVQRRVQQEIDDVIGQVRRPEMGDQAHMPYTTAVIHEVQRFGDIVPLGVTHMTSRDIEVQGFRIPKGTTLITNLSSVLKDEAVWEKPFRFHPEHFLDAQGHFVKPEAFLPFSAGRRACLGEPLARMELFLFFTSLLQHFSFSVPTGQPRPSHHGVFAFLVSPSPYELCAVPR
# Cytochrome P450 2C19, sequence (P33261 whole entry): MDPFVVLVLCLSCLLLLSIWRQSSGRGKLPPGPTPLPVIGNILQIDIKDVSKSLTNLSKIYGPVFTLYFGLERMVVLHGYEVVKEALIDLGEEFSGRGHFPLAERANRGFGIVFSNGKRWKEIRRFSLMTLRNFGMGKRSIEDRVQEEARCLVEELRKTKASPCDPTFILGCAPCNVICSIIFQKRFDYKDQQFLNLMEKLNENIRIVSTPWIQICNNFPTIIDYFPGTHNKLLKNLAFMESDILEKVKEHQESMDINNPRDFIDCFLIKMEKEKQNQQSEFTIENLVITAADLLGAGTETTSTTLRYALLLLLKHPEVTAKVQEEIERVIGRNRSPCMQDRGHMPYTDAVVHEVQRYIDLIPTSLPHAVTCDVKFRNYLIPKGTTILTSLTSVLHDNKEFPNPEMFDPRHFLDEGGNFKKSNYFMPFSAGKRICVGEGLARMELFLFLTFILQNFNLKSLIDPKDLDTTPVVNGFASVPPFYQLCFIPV
# C-C chemokine receptor type 5 (Homo sapiens), sequence (P51681 whole entry, looked up): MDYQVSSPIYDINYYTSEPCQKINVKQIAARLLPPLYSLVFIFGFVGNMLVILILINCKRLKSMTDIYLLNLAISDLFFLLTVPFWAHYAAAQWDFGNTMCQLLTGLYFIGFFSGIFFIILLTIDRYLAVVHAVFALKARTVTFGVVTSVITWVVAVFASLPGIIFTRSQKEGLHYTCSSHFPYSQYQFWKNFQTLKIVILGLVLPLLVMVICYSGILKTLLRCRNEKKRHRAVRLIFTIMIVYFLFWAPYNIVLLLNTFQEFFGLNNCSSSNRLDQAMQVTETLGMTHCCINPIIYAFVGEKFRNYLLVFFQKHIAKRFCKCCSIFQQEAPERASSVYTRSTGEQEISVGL
# Cytochrome P450 2C9, sequence (P11712 whole entry): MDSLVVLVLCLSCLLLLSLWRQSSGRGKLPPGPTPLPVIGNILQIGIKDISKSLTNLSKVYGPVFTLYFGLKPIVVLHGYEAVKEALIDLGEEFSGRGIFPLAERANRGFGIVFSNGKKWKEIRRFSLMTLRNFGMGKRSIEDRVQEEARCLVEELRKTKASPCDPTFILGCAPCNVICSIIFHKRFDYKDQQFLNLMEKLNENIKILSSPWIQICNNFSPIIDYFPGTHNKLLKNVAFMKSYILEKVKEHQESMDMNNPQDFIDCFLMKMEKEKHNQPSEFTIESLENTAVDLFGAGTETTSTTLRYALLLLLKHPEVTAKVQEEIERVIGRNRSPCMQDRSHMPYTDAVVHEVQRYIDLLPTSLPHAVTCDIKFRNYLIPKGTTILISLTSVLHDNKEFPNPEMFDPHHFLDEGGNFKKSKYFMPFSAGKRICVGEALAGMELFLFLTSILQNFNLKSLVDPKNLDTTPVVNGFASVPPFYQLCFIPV
structure (smiles),measurement,setting,value
O=C(C1CCN(c2nccc(C(F)(F)F)n2)CC1)N1CC[C@H](N[C@H]2CC[C@@](O)(c3ccc(-c4ncccn4)cn3)CC2)C1,IC50,[1],5.4 nM
same,IC50,[2],29 nM
O=C(C1CCN(c2cc(C(F)(F)F)ncn2)CC1)N1CC[C@H](N[C@H]2CC[C@@](O)(c3ccc(-c4ncccn4)cn3)CC2)C1,IC50,[1],10 nM
same,IC50,[2],40 nM
same,IC50,[3],> 30000 nM
N#Cc1ccnc(N2CCC(C(=O)N3CC[C@H](N[C@H]4CC[C@@](O)(c5ccc(-c6ncccn6)cn5)CC4)C3)CC2)c1,IC50,[1],11 nM
same,IC50,[2],33 nM
O=C(N1CC[C@H](N[C@H]2CC[C@@](O)(c3ccc(-c4ncccn4)cn3)CC2)C1)C1(O)CCN(c2cc(C(F)(F)F)ccn2)CC1,IC50,[1],3.3 nM
same,IC50,[2],33 nM
same,IC50,[3],> 30000 nM
O=C(NCC(=O)N1CC[C@H](N[C@H]2CC[C@@](O)(c3ccc(-c4ncccn4)cn3)CC2)C1)c1cccc(C(F)(F)F)c1 [PF-4136309],fraction unbound,[4],0.23
same,IC50,[5],16 nM
same,CL,Rattus norvegicus [6],23.5 mL/min/kg
same,Tmax,[7],1.2 h
same,clearance,[8],7.67 mL/min/kg
same,half-life,[9],2.5 h
same,inhibition,[10],inactive
same,F,Rattus norvegicus [11],78%
same,Cmax,[12],0.61 µM
same,Tmax,[13],0.25 h
same,half-life,[14],3.2 h
same,IC50,Cytochrome P450 2C9,> 30000 nM
same,half-life,[15],1.48 h
same,IC50,[16],17 nM
same,inhibition,[17],inactive
same,Vd,[18],0.62 L/kg
same,t1/2,Rattus norvegicus [19],2.5 h
same,IC50,Cytochrome P450 1A2,> 30000 nM
same,IC50,Cytochrome P450 2D6,> 30000 nM
same,bioavailability,[20],78%
same,half-life,[21],2.4 h
same,IC50,[22],20000 nM
same,IC50,[23],2.8 nM
same,Drug metabolism,[24],Not Active
same,AUC,Rattus norvegicus [25],2.723 µM·h
same,IC50,[26],13 nM
same,Activity,[27],Not Active
same,IC50,Cytochrome P450 2C19,> 30000 nM
same,AUC,[28],35.6 µM·h
same,Papp,[29],3.1 ×10⁻⁶ cm/s
same,Drug metabolism,[30],Not Active
same,inhibition,[31],inactive
same,IC50,[3],> 30000 nM
same,inhibition,[32],inactive
same,Cmax,[33],20 µM
same,inhibition,[34],inactive
same,inhibition at 10 µM,hERG (KCNH2),35%
